In the library only some 2.3% were active in any assay of this set; here they are far more common.
Mcl1-Noxa inh – Mcl-1/Noxa binding inhibitors, primary screen, biochemical, TR-FRET, 1536-well; Induced myeloid leukemia cell differentiation protein Mcl-1 (Homo sapiens), Q07820; TR-FRET Mcl-1/Noxa peptide binding, 2 h; inhibition, % at 21.7 µM; actives 1.5% (n = 220,000); AID 1022, 2008;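 active means compounds that cut the protein-peptide binding signal by more than 50% relative to plate controls in a single-dose test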;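 further: His-tagged Mcl-1 with rhodamine Noxa BH3 peptide and terbium anti-His antibody; 0% = Mcl-1 plus Noxa peptide wells and 100% = peptide-only wells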
Target sequence (Q07820 whole entry, looked up): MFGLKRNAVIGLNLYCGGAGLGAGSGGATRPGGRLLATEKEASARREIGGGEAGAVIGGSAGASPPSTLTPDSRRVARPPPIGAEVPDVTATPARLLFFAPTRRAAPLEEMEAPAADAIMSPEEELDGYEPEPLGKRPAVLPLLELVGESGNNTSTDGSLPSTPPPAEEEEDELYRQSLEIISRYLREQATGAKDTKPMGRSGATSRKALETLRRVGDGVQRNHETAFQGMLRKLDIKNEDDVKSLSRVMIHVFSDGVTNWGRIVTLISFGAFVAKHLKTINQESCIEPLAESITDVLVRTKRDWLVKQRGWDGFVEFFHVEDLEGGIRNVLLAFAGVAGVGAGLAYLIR
Bim-Mcl-1 – inhibitors of Bim peptide binding to Mcl-1, primary screen, biochemical, bead-based flow cytometry, multiplex. inhibition, % at 10 µM. Bim peptide-Mcl-1 binding. actives 0.1% (n = 190,000). Induced myeloid leukemia cell differentiation protein Mcl-1 (Homo sapiens), Q07820; in the data active means inhibition above about 40%;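 further: 0% = no compound tracer wells and 100% = peptide blocker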
MCL1-BIM inh – inhibitors of MCL1 binding to BIM-BH3, primary screen, biochemical, fluorescence polarization | Induced myeloid leukemia cell differentiation protein Mcl-1 (Homo sapiens), Q07820 | GST-MCL1 / FITC-Bim-BH3 fluorescence polarization | inhibition, % at 10.9 µM | actives 0.68% (n = 320,000) | AID 2057, 2009;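 active means inhibition above the mean inhibition of all tested compounds plus 3 SD, set per campaign, cut at about 40% in these data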;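 further: 0% = DMSO wells and 100% = unlabeled Bim-BH3 peptide control; higher means more loss of mP so more displacement of Bim peptide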
Mcl1 Bid PPI – Mcl-1/Bid binding inhibitors, primary screen, biochemical, TR-FRET, 1536-well; actives 0.97% (n = 220,000); inhibition, % at 21.7 µM; TR-FRET Mcl-1/Bid-Dy647 peptide binding;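 active means compounds that cut the binding signal by more than half at the single screening dose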;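 further: His-tagged Mcl-1 with europium anti-His antibody binding Bid BH3 peptide; 0% = Mcl-1 plus peptide wells and 100% = peptide-only wells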
DSG3 Ab inh – inhibitors of pemphigus antibody binding to DSG3, primary screen, biochemical, bead-based, flow cytometry, scFv-GFP; Desmoglein-3 (Homo sapiens), P32926; DSG3-coupled beads, scFv-anti-DSG3-GFP binding; hits give low values; binding (percent of control), % at 10 µM; actives 0.48% (n = 310,000);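 active means binding more than 3 SD below its plate's average and above zero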;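 further: hits lower antibody fragment binding to DSG3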
T cell HTS – modulators of CD8 T cell-vesicle binding, primary screen, mouse 2C CD8+ T cells, flow cytometry. 2C CD8+ T cell-vesicle binding; hits give low values. actives 0.068% (n = 330,000). response (vesicle binding), % at 7 µM;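 active means response, share of CD8 T cells binding vesicles, and their 90th percentile fluorescence all below set limits, cut at about 80% in these data, passing the limit was not always enough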;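 further: values below 100% mean blocked vesicle binding to the CD8+ T cells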
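Material: 2C TCR transgenic mouse naive CD8+ T cells, MACS-purified. Also added: QL9-charged Drosophila Ld/ICAM-1/B7-1 vesicles. Timing: binding 1.5 h at 37 °C. Measured by: high-throughput flow cytometry with anti-B7-1 and anti-CD8 staining. Read-out: percent CD8+ FL2 mean versus row control. Controls: Unloaded micro-vesicles (low), QL9 vesicles with 0.7% DMSO (high).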
Numbers without * were called inactive; i = inactive; nt = no result given.

SMILES	Mcl1-Noxa inh	Bim-Mcl-1	MCL1-BIM inh	Mcl1 Bid PPI	DSG3 Ab inh	T cell HTS
CCC(=O)N1c2ccc(S(=O)(=O)NCCc3ccc(OC)c(OC)c3)cc2CC1C (centres undefined)	nt	nt	-3	nt	104	377
COc1ccc(C(=O)C(C)OC(=O)C2CC3CCCC(C2)C3=O)cc1 (centres undefined)	nt	nt	nt	nt	106	nt
Cc1cc(C)cc(N(CC(=O)O)S(=O)(=O)c2c(C)noc2C)c1	nt	-6	-4	13	99	248
Brc1cccc(OCCn2ccnc2)c1	24	-2	2	24	101	410
CCOc1ccc2nc(SCC(=O)N3c4ccccc4Sc4ccccc43)sc2c1	14	-2	5	0	95	163
Cc1oc2c(C)c(O)ccc2c(=O)c1-c1ccc2ccccc2n1	-15	1	7	-30	97	0
Cc1ccc(C)c(N2CCN(CCCNC(=O)Cn3c(=O)c4cccn4c4cccnc43)CC2)c1	nt	nt	6	nt	108	785
Clc1cccc(CON/C=N/c2ncnc3sccc23)c1	5	0	3	2	112	215
O=C(Nc1ccccc1)OCCCCCOC(=O)Nc1ccccc1	nt	nt	-1	nt	79*	203
COc1ccc(C(=O)N(C)Cc2ccccn2)cc1OC1CCN(C(C)C)CC1	nt	nt	12	nt	105	253
O=C1NC(=S)N/C1=C/c1cccn1-c1ccc([N+](=O)[O-])cc1	80*	-4	14	-42	98	379
O=C1c2ccccc2C(=O)N1CCCn1ccnc1	nt	nt	-2	nt	91*	329
CCCCc1cc(=O)oc2c3c(cc(OCC(=O)NCCCO)c12)OC(C)(C)CC3	nt	nt	2	nt	106	203
Cn1c(SCc2cccc(F)c2)nnc1-c1cnccn1	9	nt	-1	-9	77*	238
CCN(CCO)c1ccc(-n2c(N)c(C(=O)OC)c3nc4ccccc4nc32)cc1	52*	-2	5	6	103	286
Cc1ccccc1-n1c(SCc2c(C)noc2C)nnc1-c1ccncc1	18	0	-12	-34	99	303
O=C(Nc1ccc(N2CCOCC2)cc1)Nc1ccc2nc(-c3ccco3)c(-c3ccco3)nc2c1	102*	7	12	42	102	150
CCc1nnc(NC(=O)CSc2ccc(-c3nc4ccc(C)cc4[nH]3)cn2)s1	58*	-3	-5	31	116	i
C=CCn1c(SCC(=O)Nc2cc(C)on2)nnc1-c1ccncc1	nt	nt	nt	nt	98	nt
Cn1c(SCc2ccccc2Cl)nc2c1c(=O)[nH]c(=O)n2C	nt	nt	-7	nt	116	303
O=C1CCCC2=C1C(c1ccccc1)C1C(=O)c3ccccc3C1=N2 (centres undefined)	58*	0	9	-68	108	185
Cc1ccn(CC(=O)N2CCCC(N3CCN(c4cccc(Cl)c4)CC3)C2)n1 (centres undefined)	nt	nt	-2	nt	99	157
O=C(NCc1ccccc1)c1sc(=S)n2c1[nH]c(=O)c1ccccc12	52*	1	15	-21	105	719
CCc1ccccc1NC(=O)CSc1ccsc1[N+](=O)[O-]	54*	-3	34	-57	103	285
CCOC(=O)c1c(CSC(=N)N)n(-c2ccc(Br)cc2)c2cc(Br)c(OC(C)=O)cc12	65*	7	nt	0	123	nt
SMILES	Mcl1-Noxa inh	Bim-Mcl-1	MCL1-BIM inh	Mcl1 Bid PPI	DSG3 Ab inh	T cell HTS
CCCCc1cc(C(=O)Cc2ccccn2)c(O)cc1O	nt	nt	0	nt	121	179
CCn1cc(C(=O)NCc2ccco2)c(=O)c2cc(S(=O)(=O)N3CCCCCC3)ccc21	12	0	-3	-13	104	305
CCOC(=O)Nc1nnc(-c2cccc(OC)c2)s1	11	0	6	16	104	i
COc1ccc2c(N)c(C(=O)NN)[nH]c2c1	64*	nt	3	-195	106	506
O=c1[nH]c(C2CCCN(S(=O)(=O)c3ccccc3Cl)C2)nc2c1nnn2Cc1ccc2c(c1)OCCO2 (centres undefined)	nt	nt	-12	nt	77*	302
COc1ccc(N2CCN(Cc3nc4scc(-c5ccccc5)c4c(=O)[nH]3)CC2)cc1	47	-2	-11	-29	49*	355
Nc1ccc2c(c1Cl)C(=O)c1ccc(N)c(Cl)c1C2=O	87*	nt	nt	46	72	nt
CS(=O)(=O)c1ccc2nc(NC(=O)Nc3ccccc3F)sc2c1	nt	nt	-11	nt	88*	207
CC(=O)c1cccc(NC(=O)Nc2cc3sccc3n2C)c1	71*	0	28	-32	nt	i
COc1ccc(-c2cccc(-c3nc4ccc(Cl)cn4c3NC3CCCCC3)c2)cc1	nt	nt	nt	nt	102	312
N#Cc1c(NC(=O)c2ccncc2)sc2c1CCC2	69*	0	30	-45	94	i
CC1=NN(c2ccccc2)C(=O)/C1=C\c1cn(-c2ccccc2)nc1C	-1	-6	-6	68*	89	531
COc1cc(/C=C(\C#N)c2nc3ccc(C)cc3[nH]2)cc([N+](=O)[O-])c1O	81*	11	nt	-47	100	nt
C=CCOc1ccc(/C=C2\SC(=S)N(C(C(=O)O)c3ccccc3)C2=O)cc1 (centres undefined)	72*	nt	nt	25	87	nt
NS(=O)(=O)c1ccc(NS(=O)(=O)c2ccc(NC(=O)c3ccc(-c4ccccc4)cc3)cc2)cc1	27	1	6	54*	85	228
COc1ccc2o/c(=N\O)c(C(=O)Nc3ccccc3OC)cc2c1	60*	-7	-74	14	104	288
Cc1ccc[n+](-c2nc([O-])sc2/C=N/Nc2ccc([N+](=O)[O-])cc2)c1	28	nt	40*	-82	118	328
O=C1c2ccc(-c3ccc4c(c3)C(=O)N(CCCO)C4=O)cc2C(=O)N1CCCO	-3	nt	4	-22	96	320
CCCCC1=CC2=CC(=O)C(C)(OC(=O)C3CCCC3)C(=O)C2=CO1 (centres undefined)	40	nt	32	-55	94	354
O=C(c1ccc(F)c(S(=O)(=O)N2CCOCC2)c1)N1CCN(c2ncccn2)CC1	nt	nt	-11	nt	nt	719
Cc1ccc(S(=O)(=O)/N=C2/C=C(C3C(=O)CC(C)(C)CC3=O)C(=O)c3ccccc32)cc1	80*	4	-9	26	88	196

Screening results from PubChem.
